Results taken from ChEMBL document CHEMBL1146456, “Africane-type sesquiterpenoids from the Argentine liverwort Porella swartziana and their antibacterial activity” (J Nat Prod, 2004).
Calls of active or inactive are those of the source. The rule behind the calls is not given here.

Tests used:
[1] = tested on: Staphylococcus aureus; test: Antibacterial activity against Staphylococcus aureus ATCC 6538 P at below 625 ug/mL after 24 hrs by broth microdilution method; type: functional, organism-based
How it was run: (§1)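 Broth microdilution in LAPTg medium (pH 6.8). Inoculum set to 0.5 McFarland (10⁸ CFU/mL), then diluted to 10⁵ CFU/mL and confirmed by plate counts. Added to 0.1 mL broth containing compound over 5000 to 156.2 µg/mL, with DMSO as solvent. Incubated 24 h at 37 °C. MIC taken as the lowest concentration with no visible growth.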

[2] = tested on: Staphylococcus aureus; test: Antibacterial activity against Staphylococcus aureus F7 at below 625 ug/mL after 24 hrs by broth microdilution method; type: functional, organism-based; how it was run: as §1

SMILES	Activity [1]	Activity [2]
C[C@@H]1OC(=O)C2=C1CC(C)(C)C[C@H]1C[C@@]21C	inactive	inactive
COC(=O)CC1=C(C(C)=O)CC(C)(C)C[C@H]2C[C@@]12C	inactive	inactive
C[C@H]1C(=O)C=C2[C@H]1CC(C)(C)C[C@H]1C[C@@]21C	inactive	inactive
CC1(C)CC2=C(C(=O)O[C@]2(C)O)[C@]2(C)C[C@@H]2C1	inactive	inactive
CC1(C)C[C@H]2C[C@@]2(C)C2=CC(=O)[C@@]3(C)O[C@@]23C1	inactive	inactive
CC1(C)C=C2C(=CC(=O)[C@@]2(C)O)[C@]2(C)C[C@@H]2C1	inactive	inactive
Cc1oc(=O)cc2c1CC(C)(C)C[C@H]1C[C@@]21C	inactive	inactive
CC1(C)S[C@@H]2[C@H](NC(=O)Cc3ccccc3)C(=O)N2[C@H]1C(=O)O	Active	Active
CC1(C)C[C@H]2C[C@@]2(C)C2=CC(=O)[C@@](C)(O)[C@@H]2C1	inactive	inactive
